Experimental data published in ChEMBL document CHEMBL3124820, “Design, synthesis and biological evaluation of hetero-aromatic moieties substituted pyrrole-2-carbonitrile derivatives as dipeptidyl peptidase IV inhibitors” (Eur J Med Chem, 2014).
Each block holds one compound with its values, some of them ahead of it.

Experiments:
Mus musculus [1] = test: Antidiabetic activity in C57BKS db/db mouse assessed as blood glucose level at 15 mg/kg/day administered for 5 weeks followed by glucose challenge at 6 hrs starvation of post last dose measured at 60 mins by OGTT (reference value: 30.2 +/- 1.5 mmol/L); format: functional
Method in brief: (§1)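 C57BKS db/db mice received 5, 15 or 50 mg/kg/day for 5 weeks. Vehicle was 0.5% methylcellulose at 10 mL/kg/day. In week 5, mice were fasted 6 h and given an oral glucose load of 1.5 g/kg, then blood glucose was recorded over the glucose tolerance test. Data are mean ± SE, compared with Student's t-test.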

Mus musculus [2] = test: Antidiabetic activity in C57BKS db/db mouse assessed as blood glucose level at 15 mg/kg/day administered for 5 weeks followed by glucose challenge at 6 hrs starvation of post last dose measured at 30 mins by OGTT (reference value: 46.6 +/- 2.2 mmol/L); format: functional; method in brief: as §1
Mus musculus [3] = test: Antidiabetic activity in C57BKS db/db mouse assessed as blood glucose level at 15 mg/kg/day administered for 5 weeks followed by glucose challenge at 6 hrs starvation of post last dose measured at 120 mins by OGTT (reference value: 28.1 +/- 1.3 mmol/L); format: functional; method in brief: as §1
Mus musculus [4] = test: Antidiabetic activity in ICR mouse assessed as decrease in blood glucose AUC (0 to 120 mins) at 30 mg/kg administered for 30 mins prior to glucose challenge measured after 4 hrs by OGTT relative to vehicle-treated control; format: functional; set-up: scale not given: the % may be the effect or the level left
Method in brief: (§2)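 ICR mice were fasted 16 h and given one dose in 0.5% methylcellulose vehicle (10 mL/kg). An oral glucose load of 2.5 g/kg followed; methods state 30 min after dosing, the figure legend 4 h.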

Mus musculus [5] = test: Antidiabetic activity in C57BKS db/db mouse assessed as blood glucose level at 15 mg/kg/day administered for 5 weeks followed by glucose challenge at 6 hrs starvation of post last dose measured at 90 mins by OGTT (reference value: 27.2 +/- 1.3 mmol/L); format: functional; method in brief: as §1
Mus musculus [6] = test: Antidiabetic activity in C57BKS db/db mouse assessed as blood glucose level at 15 mg/kg/day administered for 5 weeks followed by glucose challenge at 6 hrs starvation of post last dose measured immediately by OGTT (reference value: 25 +/- 1.2 mmol/L); format: functional; method in brief: as §1
Mus musculus [7] = test: Antidiabetic activity in C57BKS db/db mouse assessed as blood glucose level at 5 mg/kg/day administered for 5 weeks followed by glucose challenge at 6 hrs starvation of post last dose measured at 30 mins by OGTT (reference value: 46.6 +/- 2.2 mmol/L); format: functional; method in brief: as §1
[8] = Apparent clearance in Sprague-Dawley rat at 20 mg/kg, iv; format: ADME, organism-based; set-up: dose 20 mg/kg, route intravenous; conditions: in vivo, read-out: CL(app) (converted)
Method in brief: (§3)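 Sprague-Dawley rats were dosed orally or intravenously, and blood was sampled after dosing. Plasma was separated by centrifugation and deproteinized with methanol containing an internal standard. The supernatant was diluted with methanol, centrifuged again and quantified by LC/MS/MS.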

[9] = Mean residence time in Sprague-Dawley rat at 20 mg/kg, iv; format: ADME, organism-based; set-up: dose 20 mg/kg, route intravenous; conditions: in vivo; method in brief: as §3
CYP2C9 = CYP2C9 (Homo sapiens, UniProt P11712); test: Inhibition of CYP2C9 (unknown origin) at 100 uM relative to control; format: ADME
[10] = AUC (0 to t) in Sprague-Dawley rat at 20 mg/kg, iv; format: ADME, organism-based; set-up: dose 20 mg/kg, route intravenous; conditions: plasma; method in brief: as §3
[11] = Tmax in Sprague-Dawley rat at 50 mg/kg, po; format: ADME, organism-based; set-up: dose 50 mg/kg, route oral; conditions: in vivo
Method in brief: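 Sprague-Dawley rats dosed orally (i.v. arm run in parallel). Blood collected after dosing and centrifuged to plasma. Plasma deproteinized with methanol containing an internal standard, centrifuged, and the supernatant diluted in methanol and recentrifuged. Drug levels in the supernatant quantified by LC/MS/MS, and Tmax taken from the plasma concentration-time profile.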

[12] = Tmax in Sprague-Dawley rat at 20 mg/kg, iv; format: ADME, organism-based; set-up: dose 20 mg/kg, route intravenous; conditions: in vivo; method in brief: as §3
Mus musculus [13] = test: Antidiabetic activity in C57BKS db/db mouse assessed as blood glucose level at 5 mg/kg/day administered for 5 weeks followed by glucose challenge at 6 hrs starvation of post last dose measured at 60 mins by OGTT (reference value: 30.2 +/- 1.5 mmol/L); format: functional; method in brief: as §1
[14] = Cmax in Sprague-Dawley rat at 50 mg/kg, po; format: ADME, organism-based; set-up: dose 50 mg/kg, route oral; conditions: in vivo; method in brief: as §3
Mus musculus [15] = test: Antidiabetic activity in C57BKS db/db mouse assessed as blood glucose level at 5 mg/kg/day administered for 5 weeks followed by glucose challenge at 6 hrs starvation of post last dose measured at 90 mins by OGTT (reference value: 27.2 +/- 1.3 mmol/L); format: functional; method in brief: as §1
Mus musculus [16] = test: Antidiabetic activity in ICR mouse assessed as decrease in blood glucose AUC (0 to 120 mins) at 15 mg/kg administered for 30 mins prior to glucose challenge measured after 4 hrs by OGTT relative to vehicle-treated control; format: functional; set-up: scale not given: the % may be the effect or the level left; method in brief: as §2
[17] = Half life in Sprague-Dawley rat at 50 mg/kg, po; format: ADME, organism-based; set-up: dose 50 mg/kg, route oral; conditions: in vivo; method in brief: as §3
[18] = target: Voltage-gated inwardly rectifying potassium channel KCNH2 (Homo sapiens, UniProt Q12809); test: Inhibition of human ERG expressed in CHO-ZG cells after 20 mins by FluxOR thallium assay
[19] = Cmax in Sprague-Dawley rat at 20 mg/kg, iv; format: ADME, organism-based; set-up: dose 20 mg/kg, route intravenous; conditions: in vivo; method in brief: as §3
[20] = AUC (0 to infinity) in Sprague-Dawley rat at 20 mg/kg, iv; format: ADME, organism-based; set-up: time infinity, dose 20 mg/kg, route intravenous; conditions: plasma; method in brief: as §3
Mus musculus [21] = test: Antidiabetic activity in C57BKS db/db mouse assessed as blood glucose level at 5 mg/kg/day administered for 5 weeks followed by glucose challenge at 6 hrs starvation of post last dose measured immediately by OGTT (reference value: 25 +/- 1.2 mmol/L); format: functional; method in brief: as §1
Mus musculus [22] = test: Antidiabetic activity in C57BKS db/db mouse assessed as blood glucose level at 50 mg/kg/day administered for 5 weeks followed by glucose challenge at 6 hrs starvation of post last dose measured at 120 mins by OGTT (reference value: 28.1 +/- 1.3 mmol/L); format: functional; method in brief: as §1
[23] = Oral bioavailability in Sprague-Dawley rat at 50 mg/kg; format: ADME, organism-based; conditions: in vivo; method in brief: as §3
[24] = Mean residence time in Sprague-Dawley rat at 50 mg/kg, po; format: ADME, organism-based; set-up: dose 50 mg/kg, route oral; conditions: in vivo; method in brief: as §3
Mus musculus [25] = test: Antidiabetic activity in ICR mouse assessed as decrease in blood glucose AUC (0 to 120 mins) administered for 30 mins prior to glucose challenge measured after 4 hrs by OGTT; format: functional, organism-based
Method in brief: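 ICR mice fasted 16 h, then given a single dose of 15 or 50 mg/kg; vehicle 0.5% methylcellulose (10 mL/kg), LAF237 30 mg/kg as positive control. Oral glucose 2.5 g/kg given 30 min after dosing (legend says 4 h). Blood glucose read at 0, 15, 30, 60, 90, 120 min for AUC0–120. Mean ± SE, n = 10; Student's t-test.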

CYP3A4 = CYP3A4 (Homo sapiens, UniProt P08684); test: Inhibition of CYP3A4 (unknown origin) at 100 uM relative to control; format: ADME
Mus musculus [26] = test: Antidiabetic activity in C57BKS db/db mouse assessed as blood glucose level at 5 mg/kg/day administered for 5 weeks followed by glucose challenge at 6 hrs starvation of post last dose measured at 120 mins by OGTT (reference value: 28.1 +/- 1.3 mmol/L); format: functional; method in brief: as §1
Mus musculus [27] = test: Antidiabetic activity in C57BKS db/db mouse assessed as blood glucose level at 50 mg/kg/day administered for 5 weeks followed by glucose challenge at 6 hrs starvation of post last dose measured at 60 mins by OGTT (reference value: 30.2 +/- 1.5 mmol/L); format: functional; method in brief: as §1
Mus musculus [28] = test: Antidiabetic activity in C57BKS db/db mouse assessed as blood glucose level at 50 mg/kg/day administered for 5 weeks followed by glucose challenge at 6 hrs starvation of post last dose measured immediately by OGTT (reference value: 25 +/- 1.2 mmol/L); format: functional; method in brief: as §1
Mus musculus [29] = test: Antidiabetic activity in C57BKS db/db mouse assessed as blood glucose level at 50 mg/kg/day administered for 5 weeks followed by glucose challenge at 6 hrs starvation of post last dose measured at 90 mins by OGTT (reference value: 27.2 +/- 1.3 mmol/L); format: functional; method in brief: as §1
Mus musculus [30] = test: Antidiabetic activity in ICR mouse assessed as decrease in blood glucose AUC (0 to 120 mins) at 50 mg/kg administered for 30 mins prior to glucose challenge measured after 4 hrs by OGTT relative to vehicle-treated control; format: functional; set-up: scale not given: the % may be the effect or the level left; method in brief: as §2
[31] = Half life in Sprague-Dawley rat at 20 mg/kg, iv; format: ADME, organism-based; set-up: dose 20 mg/kg, route intravenous; conditions: in vivo; method in brief: as §3
[32] = AUC (0 to t) in Sprague-Dawley rat at 50 mg/kg, po; format: ADME, organism-based; set-up: dose 50 mg/kg, route oral; conditions: plasma; method in brief: as §3
Mus musculus [33] = test: Antidiabetic activity in C57BKS db/db mouse assessed as blood glucose level at 50 mg/kg/day administered for 5 weeks followed by glucose challenge at 6 hrs starvation of post last dose measured at 30 mins by OGTT (reference value: 46.6 +/- 2.2 mmol/L); format: functional; method in brief: as §1
[34] = AUC (0 to infinity) in Sprague-Dawley rat at 50 mg/kg, po; format: ADME, organism-based; set-up: time infinity, dose 50 mg/kg, route oral; conditions: plasma; method in brief: as §3

CYP3A4, sequence (P08684 whole entry): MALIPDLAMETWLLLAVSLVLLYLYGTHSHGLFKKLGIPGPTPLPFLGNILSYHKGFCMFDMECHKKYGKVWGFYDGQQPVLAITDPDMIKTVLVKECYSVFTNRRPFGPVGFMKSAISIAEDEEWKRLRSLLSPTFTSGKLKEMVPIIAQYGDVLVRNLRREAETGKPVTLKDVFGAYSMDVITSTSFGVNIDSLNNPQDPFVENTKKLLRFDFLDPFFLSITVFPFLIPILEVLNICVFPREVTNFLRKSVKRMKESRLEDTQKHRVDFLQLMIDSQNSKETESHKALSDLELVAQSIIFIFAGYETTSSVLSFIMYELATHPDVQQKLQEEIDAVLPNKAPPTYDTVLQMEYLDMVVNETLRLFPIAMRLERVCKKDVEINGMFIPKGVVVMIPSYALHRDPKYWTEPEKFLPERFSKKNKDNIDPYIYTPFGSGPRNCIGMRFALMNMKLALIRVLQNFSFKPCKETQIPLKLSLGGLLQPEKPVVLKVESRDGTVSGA
CYP2C9, sequence (P11712 whole entry): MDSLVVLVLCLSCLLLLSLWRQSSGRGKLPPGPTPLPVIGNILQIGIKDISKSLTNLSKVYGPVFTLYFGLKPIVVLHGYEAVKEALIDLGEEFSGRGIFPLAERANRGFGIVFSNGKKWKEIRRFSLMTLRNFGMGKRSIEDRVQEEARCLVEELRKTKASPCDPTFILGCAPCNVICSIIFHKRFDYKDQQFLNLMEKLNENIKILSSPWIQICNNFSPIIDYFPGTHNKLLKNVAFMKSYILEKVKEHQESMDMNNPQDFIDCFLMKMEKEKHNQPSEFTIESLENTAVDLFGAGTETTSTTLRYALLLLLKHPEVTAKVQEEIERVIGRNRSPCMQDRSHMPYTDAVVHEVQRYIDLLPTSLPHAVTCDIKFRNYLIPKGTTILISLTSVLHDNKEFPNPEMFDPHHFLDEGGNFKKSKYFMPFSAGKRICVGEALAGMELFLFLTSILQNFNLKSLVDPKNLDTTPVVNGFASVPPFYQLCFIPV
Voltage-gated inwardly rectifying potassium channel KCNH2, sequence (Q12809 whole entry): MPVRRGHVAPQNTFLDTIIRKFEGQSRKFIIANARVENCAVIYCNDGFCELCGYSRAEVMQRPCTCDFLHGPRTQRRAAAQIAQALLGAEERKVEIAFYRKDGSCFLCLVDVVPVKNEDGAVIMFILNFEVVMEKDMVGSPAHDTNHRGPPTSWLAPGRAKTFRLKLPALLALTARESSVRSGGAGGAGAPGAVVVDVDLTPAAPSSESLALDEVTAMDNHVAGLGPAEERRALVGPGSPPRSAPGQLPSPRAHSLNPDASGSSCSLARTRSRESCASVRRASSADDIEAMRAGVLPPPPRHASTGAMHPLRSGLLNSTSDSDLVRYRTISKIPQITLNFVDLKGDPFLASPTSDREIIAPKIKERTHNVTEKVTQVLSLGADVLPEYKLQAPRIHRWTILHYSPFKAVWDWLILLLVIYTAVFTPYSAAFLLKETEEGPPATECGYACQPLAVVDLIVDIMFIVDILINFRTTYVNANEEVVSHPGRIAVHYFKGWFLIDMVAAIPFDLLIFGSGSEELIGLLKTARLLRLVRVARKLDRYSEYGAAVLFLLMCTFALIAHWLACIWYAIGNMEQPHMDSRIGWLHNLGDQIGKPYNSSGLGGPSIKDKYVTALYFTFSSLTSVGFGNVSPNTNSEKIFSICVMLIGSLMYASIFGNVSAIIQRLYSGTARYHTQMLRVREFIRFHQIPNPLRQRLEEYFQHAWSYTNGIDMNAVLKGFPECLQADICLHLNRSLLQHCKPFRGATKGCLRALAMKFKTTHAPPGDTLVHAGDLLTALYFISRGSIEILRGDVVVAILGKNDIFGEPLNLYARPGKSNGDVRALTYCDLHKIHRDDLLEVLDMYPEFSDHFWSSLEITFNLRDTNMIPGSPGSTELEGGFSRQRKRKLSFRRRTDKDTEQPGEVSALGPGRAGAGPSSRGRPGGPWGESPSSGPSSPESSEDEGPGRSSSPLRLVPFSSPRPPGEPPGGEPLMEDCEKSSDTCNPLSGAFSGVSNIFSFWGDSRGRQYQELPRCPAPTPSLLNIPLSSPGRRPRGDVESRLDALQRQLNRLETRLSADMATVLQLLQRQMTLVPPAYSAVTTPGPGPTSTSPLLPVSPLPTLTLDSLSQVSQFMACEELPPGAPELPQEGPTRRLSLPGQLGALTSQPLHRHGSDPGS

SMILES: N#C[C@@H]1CCCN1C(=O)CNC12CC3CC(CC(O)(C3)C1)C2 [VILDAGLIPTIN]
Activity (Mus musculus [1]): 21 mmol/L
Activity (Mus musculus [2]): 31.3 mmol/L
Activity (Mus musculus [3]): 21.4 mmol/L
Activity (Mus musculus [4]): 19.9%
Activity (Mus musculus [5]): 20.7 mmol/L
Activity (Mus musculus [6]): 17.9 mmol/L

clearance [8]: 116 mL/min/kg
MRT [9]: 1.48 h
inhibition at 100 µM (CYP2C9): 11.2%
AUC(0-t) [10]: 2890 ng·h/mL
Tmax [11]: 0.3 h
Tmax [12]: 0.3 h
Cmax [14]: 2710 ng/mL
half-life [17]: 1.45 h
Cmax [19]: 2960 ng/mL
AUC(0-inf) [20]: 2900 ng·h/mL
bioavailability [23]: 37.8%
MRT [24]: 1.47 h
inhibition at 100 µM (CYP3A4): 7.4%
half-life [31]: 2.27 h
AUC(0-t) [32]: 2730 ng·h/mL
AUC(0-inf) [34]: 2840 ng·h/mL
SMILES: N#C[C@@H]1C[C@H](F)CN1C(=O)[C@@H](N)Cc1cscn1
Activity (Mus musculus [7]): 45.1 mmol/L
Activity (Mus musculus [1]): 21.8 mmol/L
Activity (Mus musculus [2]): 41.3 mmol/L
Activity (Mus musculus [13]): 27.5 mmol/L
Activity (Mus musculus [15]): 24.1 mmol/L
Activity (Mus musculus [16]): 10.7%
IC50 [18]: 177 µM
Activity (Mus musculus [3]): 20.6 mmol/L
Activity (Mus musculus [21]): 21.5 mmol/L
Activity (Mus musculus [22]): 20.4 mmol/L
Activity (Mus musculus [5]): 20.8 mmol/L
Activity (Mus musculus [25]): Dose-dependent effect
Activity (Mus musculus [26]): 24.5 mmol/L
Activity (Mus musculus [27]): 19.9 mmol/L
Activity (Mus musculus [28]): 18.1 mmol/L
Activity (Mus musculus [6]): 18 mmol/L
Activity (Mus musculus [29]): 20.5 mmol/L
Activity (Mus musculus [30]): 12.8%
Activity (Mus musculus [33]): 38 mmol/L
